{"source": "paper PMC8210293", "about": "(Experimental and Therapeutic Medicine, 2021)", "format_in_all_cases": "in vitro ADME", "key": {"[1]": {"target": "T1, recombinant human UGT1A1 (Homo sapiens, UniProt P22309)", "T1 sequence (P22309 26-533)": "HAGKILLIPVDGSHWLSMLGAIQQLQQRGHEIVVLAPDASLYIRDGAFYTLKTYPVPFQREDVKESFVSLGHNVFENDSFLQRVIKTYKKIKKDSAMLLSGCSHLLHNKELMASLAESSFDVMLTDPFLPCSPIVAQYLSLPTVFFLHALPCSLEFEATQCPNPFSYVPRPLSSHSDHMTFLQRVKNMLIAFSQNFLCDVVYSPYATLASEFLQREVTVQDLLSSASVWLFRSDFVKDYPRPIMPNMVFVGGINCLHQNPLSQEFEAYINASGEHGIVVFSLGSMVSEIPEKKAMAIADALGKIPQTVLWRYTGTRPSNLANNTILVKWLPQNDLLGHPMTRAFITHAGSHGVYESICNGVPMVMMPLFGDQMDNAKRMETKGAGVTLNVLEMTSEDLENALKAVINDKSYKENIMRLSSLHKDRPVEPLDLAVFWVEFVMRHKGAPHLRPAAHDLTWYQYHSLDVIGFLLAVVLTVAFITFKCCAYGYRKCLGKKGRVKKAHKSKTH", "test": "Inhibition of recombinant UGT1A1-catalyzed 4-MU glucuronidation", "how_it_was_run": "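Recombinant human UGT1A1 from baculovirus-infected insect cells (0.125 mg/ml), 30 µM 4-MU, 5 mM UDPGA, 5 mM MgCl2, 50 mM Tris-HCl pH 7.4, DMSO <0.5%. Preincubated 5 min at 37 °C, started with UDPGA, run 120 min, stopped with cold methanol plus internal standard. 4-MU-G measured by LC-MS/MS MRM. Remaining activity vs blank at 50 µM. […] Ki by model fitting. Type from Lineweaver-Burk/Dixon plots.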"}, "[2]": {"target": "T2, recombinant human UGT1A3 (Homo sapiens, UniProt P35503)", "T2 sequence (P35503 29-534)": "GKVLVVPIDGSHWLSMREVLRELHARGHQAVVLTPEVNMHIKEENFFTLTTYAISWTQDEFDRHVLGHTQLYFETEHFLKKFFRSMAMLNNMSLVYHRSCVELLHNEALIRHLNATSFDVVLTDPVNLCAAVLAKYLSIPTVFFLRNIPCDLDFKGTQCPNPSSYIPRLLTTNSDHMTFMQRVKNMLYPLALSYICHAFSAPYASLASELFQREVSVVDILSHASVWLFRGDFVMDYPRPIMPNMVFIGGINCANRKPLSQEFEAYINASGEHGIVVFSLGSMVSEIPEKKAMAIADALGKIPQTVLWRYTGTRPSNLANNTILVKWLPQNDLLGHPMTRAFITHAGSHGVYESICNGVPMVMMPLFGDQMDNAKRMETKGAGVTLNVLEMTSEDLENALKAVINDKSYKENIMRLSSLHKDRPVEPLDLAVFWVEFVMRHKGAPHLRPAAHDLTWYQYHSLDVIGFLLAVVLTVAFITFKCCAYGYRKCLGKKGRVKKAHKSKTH", "test": "Inhibition of recombinant UGT1A3-catalyzed 4-MU glucuronidation", "conditions": "for Ki: UGT1A3", "how_it_was_run": "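Insect-cell-expressed recombinant human UGT1A3 (0.05 mg/ml), 1,200 µM 4-MU, 5 mM UDPGA, 5 mM MgCl2, 50 mM Tris-HCl pH 7.4, DMSO <0.5%. Preincubated 5 min at 37 °C, UDPGA-initiated, run 120 min, quenched with cold methanol plus internal standard. 4-MU-G by LC-MS/MS MRM. Remaining activity vs blank at 50 µM. […] Ki from inhibition-model fits and Lineweaver-Burk/Dixon plots.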"}, "[3]": {"target": "T3, recombinant human UGT1A6 (Homo sapiens, UniProt P19224)", "T3 sequence (P19224 27-532)": "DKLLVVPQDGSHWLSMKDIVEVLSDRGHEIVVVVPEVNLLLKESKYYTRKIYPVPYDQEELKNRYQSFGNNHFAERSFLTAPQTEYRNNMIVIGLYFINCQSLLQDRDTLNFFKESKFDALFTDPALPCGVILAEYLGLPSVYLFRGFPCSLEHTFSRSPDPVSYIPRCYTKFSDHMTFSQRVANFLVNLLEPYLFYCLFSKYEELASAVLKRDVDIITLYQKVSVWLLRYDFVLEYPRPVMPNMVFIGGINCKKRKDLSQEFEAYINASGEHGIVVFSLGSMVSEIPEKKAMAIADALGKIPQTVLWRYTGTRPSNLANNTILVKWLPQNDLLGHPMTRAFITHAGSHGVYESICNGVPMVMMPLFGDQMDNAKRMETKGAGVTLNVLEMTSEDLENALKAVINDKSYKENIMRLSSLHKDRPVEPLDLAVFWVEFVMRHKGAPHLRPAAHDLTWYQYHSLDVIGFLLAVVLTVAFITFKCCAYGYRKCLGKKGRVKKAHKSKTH", "test": "Inhibition of recombinant UGT1A6-catalyzed 4-MU glucuronidation", "conditions": "Dixon and Lineweaver-Burk plots"}, "[4]": {"target": "T4, recombinant human UGT1A9 (Homo sapiens, UniProt O60656)", "T4 sequence (O60656 26-530)": "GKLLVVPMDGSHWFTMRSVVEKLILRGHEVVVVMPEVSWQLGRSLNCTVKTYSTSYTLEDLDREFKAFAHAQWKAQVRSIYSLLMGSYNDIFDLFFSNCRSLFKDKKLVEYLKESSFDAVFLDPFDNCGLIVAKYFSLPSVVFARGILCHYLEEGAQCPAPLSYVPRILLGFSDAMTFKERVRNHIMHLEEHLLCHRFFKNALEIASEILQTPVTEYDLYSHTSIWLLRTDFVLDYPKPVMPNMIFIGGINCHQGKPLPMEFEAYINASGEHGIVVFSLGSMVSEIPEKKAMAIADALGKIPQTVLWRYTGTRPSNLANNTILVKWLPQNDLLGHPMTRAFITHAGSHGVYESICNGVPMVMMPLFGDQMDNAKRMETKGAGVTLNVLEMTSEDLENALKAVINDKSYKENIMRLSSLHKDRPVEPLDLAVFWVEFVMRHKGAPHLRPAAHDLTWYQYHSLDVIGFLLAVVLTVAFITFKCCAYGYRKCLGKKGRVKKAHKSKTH", "test": "Inhibition of recombinant UGT1A9-catalyzed 4-MU glucuronidation", "how_it_was_run": "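UGT1A9 incubations used recombinant human enzyme from baculovirus-insect cells (0.05 mg/ml), 30 µM 4-MU, 5 mM UDPGA, 5 mM MgCl2, 50 mM Tris-HCl pH 7.4, DMSO <0.5%. Preincubated 5 min at 37 °C, UDPGA-started, run 30 min, stopped with cold methanol plus internal standard. 4-MU-G by LC-MS/MS MRM. Remaining activity vs blank at 50 µM. […] Ki and type from model fits and Lineweaver-Burk/Dixon plots.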"}}}
{"smiles": "O=c1c(O)c(-c2ccc(O)c(O)c2)oc2cc(O)cc(O)c12", "note": "[Quercetin, 3,3',4',5,7-pentahydroxyflavone]", "values": [{"measurement": "IC50", "setting": "[1]", "result": 7.47, "unit": "µM"}, {"measurement": "Ki", "setting": "[1]; Inhibitory potential class based on Ki, UGT1A1", "result": "1 to 10", "unit": "µM"}, {"measurement": "Inhibition type", "setting": "[1]; UGT1A1, Dixon and Lineweaver-Burk plots", "result": "non-competitive inhibition"}, {"measurement": "IC50", "setting": "[2]", "result": 10.6, "unit": "µM"}, {"measurement": "Ki", "setting": "[2]; Inhibitory potential class based on Ki", "result": "1 to 10", "unit": "µM"}, {"measurement": "Ki", "setting": "[2]; Ki, second plot of Lineweaver-Burk slopes", "result": 1.6, "unit": "µM"}, {"measurement": "Inhibition type", "setting": "[3]", "result": "non-competitive inhibition"}, {"measurement": "IC50", "setting": "[4]", "result": 2.81, "unit": "µM"}, {"measurement": "Ki", "setting": "[4]", "result": 0.51, "unit": "µM"}, {"measurement": "Inhibition type", "setting": "[4]; UGT1A9, Dixon and Lineweaver-Burk plots", "result": "competitive inhibition"}]}
